Experimental data reported in PMC6699892 (Inorganic chemistry, 2019).

Assay: Lipophilicity, modified shake flask octanol-water partition
Format: physicochemical
Settings: chloride salts, 50 µM, 1-octanol/water, room temperature
Procedure, shortened: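 1-Octanol and water were mutually pre-saturated by shaking for 24 h at room temperature. Test compound at 50 µM in water-saturated octanol was mixed with an equal volume of octanol-saturated water, hand-shaken 200 times and centrifuged (11,000 rpm, 2 min). Each layer was quantified by absorbance against standard curves.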

## [Cl][Ru][Cl].c1ccc(-c2ccccn2)nc1.c1ccc(-c2ccccn2)nc1.c1ccc(-c2ccccn2)nc1 [[Ru(bpy)3]Cl2, reference compound]
  Octanol-water partition coefficient (log Po/w): < −3
